Results from different studies.
Protocols differ between the studies behind these lines.
Target: Myosin light chain kinase family member 4 (MYLK4, Homo sapiens, UniProt Q86YV6)
Residues used in one study (Q86YV6 1-388): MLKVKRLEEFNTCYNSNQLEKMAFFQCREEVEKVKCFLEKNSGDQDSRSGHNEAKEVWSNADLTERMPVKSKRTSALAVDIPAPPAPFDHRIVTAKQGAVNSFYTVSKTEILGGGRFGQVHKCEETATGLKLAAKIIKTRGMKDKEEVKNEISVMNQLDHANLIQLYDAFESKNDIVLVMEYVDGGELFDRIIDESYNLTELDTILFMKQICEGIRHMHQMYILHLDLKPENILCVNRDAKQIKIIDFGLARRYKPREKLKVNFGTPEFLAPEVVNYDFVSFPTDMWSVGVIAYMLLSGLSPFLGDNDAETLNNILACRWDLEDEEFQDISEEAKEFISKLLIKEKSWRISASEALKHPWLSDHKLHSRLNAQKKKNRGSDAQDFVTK

SMILES	effect on	method	concentration	remaining binding
CCN1CCN(Cc2ccc(C(=O)Nc3ccc(C)c(Oc4ccc5c(c4)CC(=O)N5)c3)cc2C(F)(F)F)CC1	binding	competition with immobilised ligand	1 µM	84%
C[C@@H](c1ccc(-n2cnc3c(N)ncnc32)cc1)N1CCc2nn(C)c(Cc3ccccc3)c2C1=O	binding	competition with immobilised ligand	0.1 µM	100%
O=C(c1ccc(Nc2ncc(Cl)c(-c3ccc(Cl)s3)n2)cc1)N1CCC(N2CCCC2)CC1	binding	competition with immobilised ligand	1 µM	0%
c1cnn2ncc(-c3ccnc(N4CCC45COC5)n3)c2c1	binding		1 µM	78%
CCS(=O)(=O)c1cc2cc(C[C@@](O)(CC(C)(C)c3ccc(F)cc3C(N)=O)C(F)(F)F)[nH]c2cn1	cell-free assay	competition with immobilised ligand	1 µM	100%
O=C(c1ccc(Nc2nccc(-c3cc4ccccc4s3)n2)cc1)N1CCC(N2CCCC2)CC1	binding	competition with immobilised ligand	1 µM	0.1%
COc1ccnn2ncc(-c3ccnc(N(C)C)n3)c12	binding		1 µM	100%
O=S(=O)(NC1CCC(c2cc(F)ccc2F)(S(=O)(=O)c2ccc(Cl)cc2)CC1)C(F)(F)F (stereo not shown)	cell-free assay	competition with immobilised ligand	1 µM	100%
CNC(=O)[C@@H]1CC[C@@H](n2c(-c3ccc4cnccc4c3)nc3ccc(C(=O)NCc4cccc(C(N)=O)c4)cc32)C1	binding	competition with immobilised ligand	1 µM	100%
Cc1cnn2ncc(-c3ccnc(N(C)C)n3)c2c1	binding		1 µM	80%
CS(=O)(=O)N1CCCC(NC(=O)[C@H](CCC2CCCCC2)NC(=O)c2ccc(CNc3ncnc4c3nnn4-c3ccccc3)cc2)C1 (stereo partly shown)	cell-free assay	competition with immobilised ligand	0.1 µM	100%
N[C@@H]1CCN(c2nccc(-c3cnn4ncccc34)n2)C1	binding		1 µM	100%
COc1cnc(Nc2cccc(S(N)(=O)=O)c2)nc1N1CCN(c2ccccc2)CC1	binding	competition with immobilised ligand	1 µM	100%
CC1CCCN1c1nccc(-c2cnn3ncccc23)n1 (stereo not shown)	binding		1 µM	100%
CC(=O)c1c(NS(C)(=O)=O)c2cc(-c3ccc(Cl)cc3)c(-c3ccc(Cl)cc3Cl)nc2n(C)c1=O	cell-free assay	competition with immobilised ligand	1 µM	100%
O=C(Nc1c[nH]nc1C(=O)NC1CCNCC1)c1cc(F)cc(F)c1	binding	competition with immobilised ligand	1 µM	100%
O=C(NCCCN1CCOCC1)c1ccc(Nc2ncc(Cl)c(-c3ccc(Cl)s3)n2)cc1	binding	competition with immobilised ligand	1 µM	0.05%
c1cncc(-c2cccc(Nc3nccc(NC4CCCCC4)n3)c2)c1	binding	competition with immobilised ligand	10 µM	51%
CNC(=O)Nc1ccc2c(c1)CC[C@@]21OC(=O)N(CC(=O)N(Cc2ccc(F)cc2)[C@@H](C)C(F)(F)F)C1=O	cell-free assay	competition with immobilised ligand	1 µM	70%
